Measurements taken from ChEMBL document CHEMBL3108674, “6-Alkoxy-5-aryl-3-pyridinecarboxamides, a new series of bioavailable cannabinoid receptor type 1 (CB1) antagonists including peripherally selective compounds” (J Med Chem, 2013).
Active and inactive are the calls of the source. The calls are words filed in the database; no cut-off is given here.

Columns and labels:
[1] = biological target: T1, Cannabinoid receptor 1 (Homo sapiens, UniProt P21554); experiment: Antagonist activity at human CB1 receptor overexpressed in HEK cells assessed as [35S]GTPgamma binding after 1 hr by liquid scintillation counting analysis; type: functional, cell-based, HEK293
T1 sequence (P21554 whole entry): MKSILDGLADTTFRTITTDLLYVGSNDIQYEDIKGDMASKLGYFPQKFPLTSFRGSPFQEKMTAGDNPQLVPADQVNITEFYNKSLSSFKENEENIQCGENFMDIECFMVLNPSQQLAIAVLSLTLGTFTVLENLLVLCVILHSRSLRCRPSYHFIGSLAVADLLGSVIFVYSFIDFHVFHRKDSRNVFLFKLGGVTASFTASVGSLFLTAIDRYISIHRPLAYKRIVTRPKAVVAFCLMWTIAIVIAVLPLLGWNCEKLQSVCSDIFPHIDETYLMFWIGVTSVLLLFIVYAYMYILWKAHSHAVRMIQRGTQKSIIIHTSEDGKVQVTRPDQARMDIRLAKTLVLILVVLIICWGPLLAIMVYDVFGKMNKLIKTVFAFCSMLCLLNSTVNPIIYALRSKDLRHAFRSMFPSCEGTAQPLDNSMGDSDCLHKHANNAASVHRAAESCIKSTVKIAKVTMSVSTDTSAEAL

[2] = test system: Rattus norvegicus; experiment: Reduction of leptin level in high fat diet-fed Sprague-Dawley rat plasma at 30 mg/kg, po qd after 24 days by ELISA; type: functional, organism-based; parameters: dose 30 mg/kg
How it was run: (§1)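 Diet-induced obese Sprague-Dawley rats (high responders), single-housed, groups of n = 9 matched for body weight and MRS body fat; drug given as food admix for 24 days alongside pair-fed groups; body weight and food intake measured daily; body fat by MRS; plasma leptin by ELISA; mean ± SEM, ANOVA with Dunnett's test versus vehicle.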

[3] = biological target: Cannabinoid receptor 2 (Homo sapiens, UniProt P34972); experiment: Displacement of [3H]CP55940 from human CB2 receptor expressed in CHOK1 cells after 1 hr by liquid scintillation counting analysis; type: cell-based, CHO-K1
Chain of Cannabinoid receptor 2 (P34972 whole entry): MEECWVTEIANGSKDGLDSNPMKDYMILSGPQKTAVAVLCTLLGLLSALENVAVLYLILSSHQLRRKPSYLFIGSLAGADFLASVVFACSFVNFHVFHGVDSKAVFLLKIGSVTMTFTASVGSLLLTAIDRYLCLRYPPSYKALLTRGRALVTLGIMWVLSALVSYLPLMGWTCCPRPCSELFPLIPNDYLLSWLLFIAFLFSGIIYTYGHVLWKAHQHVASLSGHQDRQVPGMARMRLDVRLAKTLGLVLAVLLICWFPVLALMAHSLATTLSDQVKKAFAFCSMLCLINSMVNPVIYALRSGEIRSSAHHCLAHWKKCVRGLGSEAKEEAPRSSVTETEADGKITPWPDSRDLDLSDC
How it was run: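 Membranes from butyrate-treated (5 mM, 24 h) CHO-K1 cells stably expressing human CB2, incubated with 0.3 nM [3H]CP55940 and increasing ligand concentrations, 60 min, 30 °C, pH 7.4 Tris buffer with 0.1% fatty acid-free BSA and 1% DMSO; nonspecific binding with 10 μM CP55940; filtration, scintillation counting; tested in triplicate.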

[4] = Clearance in rat at 3.3 mg/kg, iv; type: ADME, organism-based; parameters: dose 3.3 mg/kg, route intravenous; conditions: in vivo
[5] = Tmax in rat plasma at 9 mg/kg, po; type: ADME, organism-based; parameters: dose 9 mg/kg, route oral
[6] = Oral bioavailability in rat at 9 mg/kg; type: ADME, organism-based; conditions: in vivo
[7] = test system: Rattus norvegicus; experiment: Maximum unbound fraction in rat at 9 mg/kg, po; type: ADME, organism-based; parameters: dose 9 mg/kg, route oral; conditions: in vivo
[8] = test system: Plasma; experiment: Maximum unbound fraction in rat plasma at 9 mg/kg, po; type: ADME, organism-based; parameters: dose 9 mg/kg, route oral; conditions: in vivo
[9] = Ratio of drug level in Sprague-Dawley rat brain to plasma at 30 mg/kg, po qd after 10 days by LC-MS/MS analysis; type: ADME, organism-based; parameters: dose 30 mg/kg, route oral; conditions: brain and plasma, read-out: BPR
[10] = biological target: T1, Cannabinoid receptor 1; experiment: Displacement of [3H]CP55940 from human CB1 receptor expressed in CHOK1 cells after 1 hr by liquid scintillation counting analysis; type: cell-based, CHO-K1
[11] = species: Rattus norvegicus; experiment: Reduction in body weight gain in high fat diet-fed Sprague-Dawley rat at […]; type: functional, organism-based
[12] = Drug uptake in Sprague-Dawley rat brain at 30 mg/kg, po qd after 10 days by LC-MS/MS analysis; type: ADME, organism-based; parameters: dose 30 mg/kg, route oral; conditions: read-out: Drug uptake
[13] = Ratio of drug level in brain to plasma in rat; type: ADME; conditions: brain and plasma, read-out: BPR
[14] = test system: Liver microsome; experiment: Clearance in rat liver microsomes at 2 uM by LC-MS/MS analysis; type: ADME
How it was run: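 Rat liver microsomes at 0.5 mg/mL were incubated with 2 μM compound (final) and an NADPH-regenerating system. Aliquots were taken at 1, 3, 6, 9, 15, 25, 35 and 45 min and quenched in acetonitrile containing internal standard. Depletion was measured by LC-MS/MS. Clmic = −slope × 1000 / protein concentration (mg/mL), not corrected for microsomal protein binding.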

[15] = Cmax in rat plasma at 9 mg/kg, po; type: ADME, organism-based; parameters: dose 9 mg/kg, route oral
[16] = test system: Rattus norvegicus; experiment: Reduction in body fat content in high fat diet-fed Sprague-Dawley rat at 30 mg/kg, po qd after 24 days; type: functional, organism-based; parameters: dose 30 mg/kg; how it was run: as §1
[17] = Plasma protein binding in rat; type: ADME, cell-free; conditions: read-out: PPB (converted)
[18] = Volume of distribution at steady state in rat at 3.3 mg/kg, iv; type: ADME, organism-based; parameters: dose 3.3 mg/kg, route intravenous; conditions: in vivo, read-out: Vdss
[19] = biological target: T2, Substance-K receptor (Homo sapiens, UniProt P21452); experiment: Antagonist activity at human NK2 receptor
T2 sequence (P21452 whole entry): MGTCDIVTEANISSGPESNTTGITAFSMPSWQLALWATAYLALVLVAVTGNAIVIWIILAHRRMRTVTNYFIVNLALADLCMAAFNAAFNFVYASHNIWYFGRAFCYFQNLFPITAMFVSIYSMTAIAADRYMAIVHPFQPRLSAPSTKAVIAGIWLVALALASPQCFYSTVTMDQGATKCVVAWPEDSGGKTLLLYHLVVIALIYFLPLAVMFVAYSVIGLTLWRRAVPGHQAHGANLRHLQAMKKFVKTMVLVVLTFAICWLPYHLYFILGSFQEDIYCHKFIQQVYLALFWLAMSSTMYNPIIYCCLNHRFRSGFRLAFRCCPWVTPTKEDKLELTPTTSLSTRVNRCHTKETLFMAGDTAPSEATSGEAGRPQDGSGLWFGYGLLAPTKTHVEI

[20] = Cmax in Sprague-Dawley rat plasma at 30 mg/kg, po qd after 10 days by LC-MS/MS analysis; type: ADME, organism-based; parameters: dose 30 mg/kg, route oral
How it was run: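 Male Sprague-Dawley rats (n = 3 per compound) given 30 mg/kg/day as feed admix for 10 days; jugular vein catheter implanted 4 days before sampling; on day 10 switched to drug-free high fat chow, then serial K3EDTA blood samples over 24 h; plasma drug levels by LC-MS.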

[21] = Volume of distribution at steady state in rat at 1 mg/kg, iv; type: ADME, organism-based; parameters: dose 1 mg/kg, route intravenous; conditions: in vivo, read-out: Vdss
[22] = test system: Rattus norvegicus; experiment: Increase of insulin sensitivity in high fat diet-fed Sprague-Dawley rat assessed as decrease in insulin AUC at 30 mg/kg, po qd administered for 24 days followed by glucose challenge by oral glucose tolerance test; type: functional, organism-based; parameters: dose 30 mg/kg
[23] = Cmax in rat plasma at 7.9 mg/kg, po; type: ADME, organism-based; parameters: dose 7.9 mg/kg, route oral
[24] = test system: Hepatocyte; experiment: Intrinsic clearance in rat hepatocytes at 10 uM by LC-MS/MS analysis; type: ADME, cell-based
[25] = test system: Plasma; experiment: Maximum unbound fraction in rat plasma at 7.9 mg/kg, po; type: ADME, organism-based; parameters: dose 7.9 mg/kg, route oral; conditions: in vivo
[26] = test system: Rattus norvegicus; experiment: Maximum unbound fraction in rat at 7.9 mg/kg, po; type: ADME, organism-based; parameters: dose 7.9 mg/kg, route oral; conditions: in vivo
[27] = Oral bioavailability in rat at 7.9 mg/kg; type: ADME, organism-based; conditions: in vivo
[28] = Tmax in rat plasma at 7.9 mg/kg, po; type: ADME, organism-based; parameters: dose 7.9 mg/kg, route oral
[29] = Clearance in rat at 1 mg/kg, iv; type: ADME, organism-based; parameters: dose 1 mg/kg, route intravenous; conditions: in vivo
[30] = Cmax in rat plasma at 10 mg/kg, po; type: ADME, organism-based; parameters: dose 10 mg/kg, route oral
How it was run: (§2)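 Single-dose oral PK in rats at 10 mg/kg, measuring peak plasma concentration. The maximum unbound level was given alongside rat plasma protein binding (%).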

[31] = Oral bioavailability in rat; type: ADME, organism-based; conditions: in vivo
How it was run: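 Bioavailability from rat single-dose PK, comparing oral dosing (10, 7.9 or 9 mg/kg, depending on compound) with intravenous dosing.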

[32] = Tmax in rat plasma at 10 mg/kg, po; type: ADME, organism-based; parameters: dose 10 mg/kg, route oral
How it was run: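 Single oral dose of 10 mg/kg in rats. Plasma concentrations followed over time, and time to peak plasma level (h) read from the profile.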

[33] = Tmax in po dosed rat plasma; type: ADME, organism-based
How it was run: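 Single-dose rat PK study: compound given orally at 7.9 or 9 mg/kg, depending on compound. Plasma exposure followed over time, and Tmax (h) taken from the plasma concentration–time profile.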

[34] = test system: Rattus norvegicus; experiment: Increase of insulin sensitivity in high fat diet-fed Sprague-Dawley rat assessed as decrease in insulin AUC at 10 mg/kg, po qd administered for 24 days followed by glucose challenge by oral glucose tolerance test; type: functional, organism-based; parameters: dose 10 mg/kg
[35] = Clearance in iv dosed rat; type: ADME, organism-based; conditions: in vivo
[36] = test system: Plasma; experiment: Maximum unbound fraction in rat plasma at 10 mg/kg, po; type: ADME, organism-based; parameters: dose 10 mg/kg, route oral; conditions: in vivo; how it was run: as §2
[37] = test system: Rattus norvegicus; experiment: Maximum unbound fraction in rat at 10 mg/kg, po; type: ADME, organism-based; parameters: dose 10 mg/kg, route oral; conditions: in vivo; how it was run: as §2
[38] = Volume of distribution at steady state in iv dosed rat; type: ADME, organism-based; conditions: in vivo, read-out: Vdss

Compound: COCCOc1ncc(C(=O)N[C@@H]2CCCC[C@H]2O)cc1-c1ccc(Cl)cc1
- EC50 [1]: 11.6 nM
- Activity [2]: inactive
- Ki [3]: > 10 µM
- clearance [4]: 18.6 mL/min/kg
- Tmax [5]: 30 min
- bioavailability [6]: 84%
- fCmax [7]: 156 nM
- Cp(f)max [8]: 63 ng/mL
- Kp at 240 h [9]: 0.13
- Ki [10]: 5.1 nM
- Activity [11]: inactive
- concentration at 240 h [12]: 130 ng/g
- Kp [13]: 0.1
- CLH [14]: 98 µL/min/mg
- Cmax [15]: 1620 ng/mL
- Activity [16]: inactive
- fraction unbound [17]: 0.039
- Vd [18]: 0.7 L/kg
- IC50 [19]: 46 µM
- Cmax [20]: 1000 ng/mL

Compound: O=C(N[C@@H]1CCCC[C@H]1O)c1cnc(OCC2CC2)c(-c2ccc(Cl)cc2)c1
- EC50 [1]: 3.9 nM
- Activity [2]: Active
- Ki [3]: > 7 µM
- Vd [21]: 1.8 L/kg
- Activity [22]: Active
- Cmax [23]: 729 ng/mL
- CLH [24]: 3.3 µL/min
- Cp(f)max [25]: < 11 ng/mL
- Kp at 240 h [9]: 1.3
- Activity [11]: Active
- concentration at 240 h [12]: 1400 ng/g
- fCmax [26]: < 28 nM
- bioavailability [27]: 23%
- Tmax [28]: 1.9 h
- Kp [13]: 0.7
- CLH [14]: 64 µL/min/mg
- Activity [16]: Active
- clearance [29]: 7.4 mL/min/kg
- fraction unbound [17]: < 0.016
- Cmax [20]: 1020 ng/mL

Compound: Cc1c(C(=O)NN2CCCCC2)nn(-c2ccc(Cl)cc2Cl)c1-c1ccc(Cl)cc1 [RIMONABANT]
- Cmax [30]: 244 ng/mL
- bioavailability [31]: 12%
- Tmax [32]: 1.5 h
- Tmax [33]: 1 h
- Activity [34]: Active
- Kp [13]: 3
- clearance [35]: 17 mL/min/kg
- Cp(f)max [36]: 0.83 ng/mL
- fraction unbound [17]: 0.003
- fCmax [37]: 1.8 nM
- Vd [38]: 11.5 L/kg
